Source: ChEMBL document CHEMBL2380302, “Synthesis of 3-O-propargylated betulinic acid and its 1,2,3-triazoles as potential apoptotic agents” (Eur J Med Chem, 2013)
The source made the active and inactive calls. The calls are words filed in the database; no cut-off is given here.

Tests used:
THP-1 [1] = assay: Cytotoxicity against human THP1 cells after 48 hrs by SRB assay; type: functional, cell-based; settings: THP-1, 48 h
THP-1 [2] = assay: Inhibition of cell invasion in human THP1 cells at 1 to 30 uM after 24 hrs by wound-healing assay; type: functional, cell-based
Method in brief: (§1)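 THP-1 monolayers (3×10⁵ cells/mL/well) were scratched with a pipette tip and washed three times with PBS. Test samples were added for 24 h, then fresh medium was added until the control wound healed. Wounds were imaged with a 10× objective at 0 h and 24 h. Migration was quantified as the distance between wound edges.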

A549 [3] = assay: Cytotoxicity against human A549 cells at 30 uM after 48 hrs by SRB assay; type: functional; settings: A549, 48 h, read-out: GI
HEp-2 [4] = assay: Cytotoxicity against human Hep2 cells at 30 uM after 48 hrs by SRB assay; type: functional; settings: HEp-2, 48 h, read-out: GI
A549 [5] = assay: Cytotoxicity against human A549 cells at 50 uM after 48 hrs by SRB assay; type: functional; settings: A549, 48 h, read-out: GI
HL-60 [6] = assay: Cytotoxicity against human HL60 cells after 48 hrs by SRB assay; type: functional, cell-based; settings: HL-60, 48 h
PC-3 [7] = assay: Cytotoxicity against human PC3 cells at 10 uM after 48 hrs by SRB assay; type: functional; settings: PC-3, 48 h, read-out: GI
THP-1 [8] = assay: Cytotoxicity against human THP1 cells at 50 uM after 48 hrs by SRB assay; type: functional; settings: THP-1, 48 h, read-out: GI
DU-145 [9] = assay: Cytotoxicity against human DU145 cells after 48 hrs by SRB assay; type: functional, cell-based; settings: DU-145, 48 h
MCF7 [10] = assay: Cytotoxicity against human MCF7 cells at 30 uM after 48 hrs by SRB assay; type: functional; settings: MCF7, 48 h, read-out: GI
SF-295 [11] = assay: Cytotoxicity against human SF295 cells at 10 uM after 48 hrs by SRB assay; type: functional; settings: SF-295, 48 h, read-out: GI
HEp-2 [12] = assay: Cytotoxicity against human Hep2 cells after 48 hrs by SRB assay; type: functional, cell-based; settings: HEp-2, 48 h
DU-145 [13] = assay: Cytotoxicity against human DU145 cells at 30 uM after 48 hrs by SRB assay; type: functional; settings: DU-145, 48 h, read-out: GI
HCT-15 [14] = assay: Cytotoxicity against human HCT15 cells at 30 uM after 48 hrs by SRB assay; type: functional; settings: HCT-15, 48 h, read-out: GI
HL-60 [15] = assay: Ratio of betulinic acid IC50 to compound IC50 for human HL60 cells; type: functional
HL-60 [16] = assay: Induction of apoptosis in human HL60 cells assessed as change in mitochondrial membrane potential after 24 hrs using rhodamine-123 staining by fluorescence based confocal microscopy analysis; type: functional, cell-based
Method in brief: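 HL-60 cells (6 × 10⁴/mL/well) were treated for 24 h. Rhodamine-123 (1 µM) was added in serum-free medium 30 min before the end, in the dark. Cells were then washed and resuspended in PBS. Fluorescence loss was viewed by confocal microscopy with 488 nm laser excitation. Each experiment was done twice.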

MCF7 [17] = assay: Cytotoxicity against human MCF7 cells after 48 hrs by SRB assay; type: functional, cell-based; settings: MCF7, 48 h
HEp-2 [18] = assay: Cytotoxicity against human Hep2 cells at 50 uM after 48 hrs by SRB assay; type: functional; settings: HEp-2, 48 h, read-out: GI
DU-145 [19] = assay: Cytotoxicity against human DU145 cells at 10 uM after 48 hrs by SRB assay; type: functional; settings: DU-145, 48 h, read-out: GI
HCT-15 [20] = assay: Cytotoxicity against human HCT15 cells at 50 uM after 48 hrs by SRB assay; type: functional; settings: HCT-15, 48 h, read-out: GI
MCF7 [21] = assay: Cytotoxicity against human MCF7 cells at 10 uM after 48 hrs by SRB assay; type: functional; settings: MCF7, 48 h, read-out: GI
SF-295 [22] = assay: Cytotoxicity against human SF295 cells at 50 uM after 48 hrs by SRB assay; type: functional; settings: SF-295, 48 h, read-out: GI
PC-3 [23] = assay: Cytotoxicity against human PC3 cells after 48 hrs by SRB assay; type: functional, cell-based; settings: PC-3, 48 h
THP-1 [24] = assay: Cytotoxicity against human THP1 cells at 30 uM after 48 hrs by SRB assay; type: functional; settings: THP-1, 48 h, read-out: GI
CV-1 = assay: Induction of apoptosis in african green monkey CV1 cells assessed as DNA ladder formation at 10 to 60 uM after 24 hrs by DNA agarose gel electrophoresis; type: cell-based; settings: chlorocebus aethiops, cv-1, 24 h
Method in brief: (§2)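 DNA fragmentation assay in HL-60 cells (2 × 10⁶ cells/well) or CV-1 cells, treated for 24 h. Cells were lysed in Tris–HCl pH 8.0/NaCl/EDTA/Triton X-100 with proteinase K (200 µg/mL) at 50 °C for 1 h, then DNase-free RNase for 90 min. DNA was phenol:chloroform extracted and ethanol precipitated. Gels were 1% agarose in TAE at 80 V for 1.5 h. Camptothecin (5 µM, 6 h) served as positive control in HL-60.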

THP-1 [25] = assay: Inhibition of cell migration in human THP1 cells at 1 to 30 uM after 24 hrs by wound-healing assay; type: functional, cell-based; method in brief: as §1
A549 [26] = assay: Cytotoxicity against human A549 cells at 10 uM after 48 hrs by SRB assay; type: functional; settings: A549, 48 h, read-out: GI
HL-60 [27] = assay: Induction of apoptosis in human HL60 cells assessed as DNA ladder formation after 24 hrs by DNA agarose gel electrophoresis; type: functional; method in brief: as §2
SF-295 [28] = assay: Cytotoxicity against human SF295 cells at 30 uM after 48 hrs by SRB assay; type: functional; settings: SF-295, 48 h, read-out: GI
HCT-15 [29] = assay: Cytotoxicity against human HCT15 cells after 48 hrs by SRB assay; type: functional, cell-based; settings: HCT-15, 48 h
HL-60 [30] = assay: Induction of apoptosis in human HL60 cells assessed as DNA ladder formation at 20 to 30 uM after 24 hrs by DNA agarose gel electrophoresis; type: functional, cell-based; method in brief: as §2
HL-60 [31] = assay: Cytotoxicity against human HL60 cells at 50 uM after 48 hrs by SRB assay; type: functional; settings: HL-60, 48 h, read-out: GI
HCT-15 [32] = assay: Cytotoxicity against human HCT15 cells at 10 uM after 48 hrs by SRB assay; type: functional; settings: HCT-15, 48 h, read-out: GI
HEp-2 [33] = assay: Cytotoxicity against human Hep2 cells at 10 uM after 48 hrs by SRB assay; type: functional; settings: HEp-2, 48 h, read-out: GI
HL-60 [34] = assay: Cytotoxicity against human HL60 cells at 10 uM after 48 hrs by SRB assay; type: functional; settings: HL-60, 48 h, read-out: GI
MCF7 [35] = assay: Cytotoxicity against human MCF7 cells at 50 uM after 48 hrs by SRB assay; type: functional; settings: MCF7, 48 h, read-out: GI
THP-1 [36] = assay: Cytotoxicity against human THP1 cells at 10 uM after 48 hrs by SRB assay; type: functional; settings: THP-1, 48 h, read-out: GI
THP-1 [37] = assay: Inhibition of colony formation in human THP1 cells using crystal violet staining after 24 hrs by clonogenic assay; type: functional, cell-based
Method in brief: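 THP-1 cells from log-phase culture were plated at clonogenic dilution. After 24 h they were treated for 24 h, then incubated for at least six potential divisions (colonies >50 cells). Colonies were fixed and stained with 6% glutaraldehyde plus 0.5% crystal violet for 30 min, washed with water and air-dried.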

A549 [38] = assay: Cytotoxicity against human A549 cells after 48 hrs by SRB assay; type: functional, cell-based; settings: A549, 48 h
DU-145 [39] = assay: Cytotoxicity against human DU145 cells at 50 uM after 48 hrs by SRB assay; type: functional; settings: DU-145, 48 h, read-out: GI
PC-3 [40] = assay: Cytotoxicity against human PC3 cells at 50 uM after 48 hrs by SRB assay; type: functional; settings: PC-3, 48 h, read-out: GI
PC-3 [41] = assay: Cytotoxicity against human PC3 cells at 30 uM after 48 hrs by SRB assay; type: functional; settings: PC-3, 48 h, read-out: GI
SF-295 [42] = assay: Cytotoxicity against human SF295 cells after 48 hrs by SRB assay; type: functional, cell-based; settings: SF-295, 48 h
HL-60 [43] = assay: Cytotoxicity against human HL60 cells at 30 uM after 48 hrs by SRB assay; type: functional; settings: HL-60, 48 h, read-out: GI

Compound: C=C(C)[C@@H]1CC[C@]2(C(=O)O)CC[C@]3(C)[C@H](CC[C@@H]4[C@@]5(C)CC[C@H](OCc6cn(-c7cccc8c(O)cccc78)nn6)C(C)(C)[C@@H]5CC[C@]43C)[C@@H]12
- IC50 (THP-1 [1]): 8 µM
- inhibition (THP-1 [2]): Active
- inhibition of growth at 30 µM (A549 [3]): 60%
- inhibition of growth at 30 µM (HEp-2 [4]): 63%
- inhibition of growth at 50 µM (A549 [5]): 72%
- IC50 (HL-60 [6]): 3.5 µM
- inhibition of growth at 10 µM (PC-3 [7]): 35%
- inhibition of growth at 50 µM (THP-1 [8]): 92%
- IC50 (DU-145 [9]): 14 µM
- inhibition of growth at 30 µM (MCF7 [10]): 63%
- inhibition of growth at 10 µM (SF-295 [11]): 18%
- IC50 (HEp-2 [12]): 13 µM
- inhibition of growth at 30 µM (DU-145 [13]): 69%
- inhibition of growth at 30 µM (HCT-15 [14]): 64%
- Ratio IC50 (HL-60 [15]): 5
- Activity (HL-60 [16]): Dose-dependent effect
- IC50 (MCF7 [17]): 9 µM
- inhibition of growth at 50 µM (HEp-2 [18]): 74%
- inhibition of growth at 10 µM (DU-145 [19]): 38%
- inhibition of growth at 50 µM (HCT-15 [20]): 72%
- inhibition of growth at 10 µM (MCF7 [21]): 51%
- inhibition of growth at 50 µM (SF-295 [22]): 87%
- IC50 (PC-3 [23]): 16 µM
- inhibition of growth at 30 µM (THP-1 [24]): 82%
- Activity (CV-1): Non-toxic
- inhibition (THP-1 [25]): Active
- inhibition of growth at 10 µM (A549 [26]): 42%
- Activity (HL-60 [27]): Dose-dependent effect
- MED (HL-60 [27]): 20 µM
- inhibition of growth at 30 µM (SF-295 [28]): 61%
- IC50 (HCT-15 [29]): 15 µM
- Activity (HL-60 [30]): Active
- inhibition of growth at 50 µM (HL-60 [31]): 98%
- inhibition of growth at 10 µM (HCT-15 [32]): 40%
- inhibition of growth at 10 µM (HEp-2 [33]): 45%
- inhibition of growth at 10 µM (HL-60 [34]): 63%
- inhibition of growth at 50 µM (MCF7 [35]): 82%
- inhibition of growth at 10 µM (THP-1 [36]): 51%
- inhibition (THP-1 [37]): Dose-dependent effect
- IC50 (A549 [38]): 16 µM
- inhibition of growth at 50 µM (DU-145 [39]): 86%
- inhibition of growth at 50 µM (PC-3 [40]): 94%
- inhibition of growth at 30 µM (PC-3 [41]): 61%
- IC50 (SF-295 [42]): 25 µM
- inhibition of growth at 30 µM (HL-60 [43]): 95%
